In ChEMBL document CHEMBL3739269, “Suppression of store overload-induced calcium release by hydroxylated metabolites of carvedilol” (Bioorg Med Chem Lett, 2016):
Calls of active or inactive are those of the source. The calls are words filed in the database; no cut-off is given here.

Assays:
Settings in all cases: Homo sapiens
HEK293 [1] = test: Inhibition of RyR2 R4496C mutant in HEK293 cells assessed as inhibition of store overload-induced calcium release at 30 uM by fura-2 AM dye based fluorescence assay; assay type: cell-based
Outline: (§1)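 HEK293 cells expressing RyR2 R4496C, loaded with fura-2 AM, were followed by single-cell Ca²⁺ imaging. Cells were perfused continuously with rising drug levels (0, 3, 10, 30 µM) without pre-incubation. Read-out was the percentage of cells showing spontaneous Ca²⁺ oscillations at each concentration.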

HEK293 [2] = test: Induction of cytosolic calcium level in HEK293 cells expressing RyR2 R4496C mutant at 30 uM by fura-2 AM dye based fluorescence assay; assay type: functional, cell-based
Outline: (§2)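 Fura-2 ratio imaging of single HEK293 cells expressing mutant RyR2 (R4496C), perfused with compound up to 30 µM without pre-incubation. Cytosolic Ca²⁺ level was monitored, and caffeine, a RyR2 agonist, was then added to trigger Ca²⁺ release. Amplitude of the caffeine-induced release was read from the traces.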

HEK293 [3] = test: Inhibition of RyR2 R4496C mutant in HEK293 cells assessed as reduction of caffeine-induced calcium release at 30 uM by fura-2 AM dye based fluorescence assay; assay type: cell-based; outline: as §2
HEK293 [4] = test: Inhibition of RyR2 R4496C mutant in HEK293 cells assessed as inhibition of store overload-induced calcium release at 10 uM by fura-2 AM dye based fluorescence assay; assay type: cell-based; outline: as §1
[5] = Inhibition of RyR2 R4496C mutant-mediated store overload-induced calcium release in HEK293 cells assessed as reduction in amplitude of spontaneous calcium oscillations by fura-2 AM dye based fluorescence assay; assay type: cell-based
Outline: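 Single-cell fura-2 ratio traces were recorded in R4496C RyR2-expressing HEK293 cells. Cells were perfused continuously with increasing concentrations (0, 3, 10, 30 µM) without pre-incubation. The amplitude of spontaneous Ca²⁺ oscillations was compared before and after each addition.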

| IC50 [5] [µM] | SMILES | inhibition (HEK293 [1]) | Activity (HEK293 [2]) | inhibition (HEK293 [3]) | inhibition (HEK293 [4]) [%] |
| --- | --- | --- | --- | --- | --- |
| 19.4 | COc1ccc(O)cc1OCCNCC(O)COc1cccc2[nH]c3ccccc3c12 (stereo not given) | 80% | inactive | inactive | 10 |
| 9.4 | COc1ccccc1OCCNCC(O)COc1c(O)ccc2[nH]c3ccccc3c12 (stereo not given) | Active | Active | Active | 70 |
| 10.4 | COc1cc(O)ccc1OCCNCC(O)COc1cccc2[nH]c3ccccc3c12 (stereo not given) | Active | inactive | inactive | 10 |
